Data published in ChEMBL document CHEMBL1777788, “Synthesis and in vitro antimicrobial activities of new (cyano-NNO-azoxy)pyrazole derivatives” (2011).
In brackets after ≈: the same amount, converted by molar mass.

How the values were obtained:
[1] = test system: Pichia kudriavzevii; assay: Antimicrobial activity against Candida krusei ATCC 6258 after 48 hrs by microdilution broth method; assay type: functional; details: ATCC 6258, 48 h
[2] = test system: Pichia kudriavzevii; assay: Antimicrobial activity against Candida krusei isolate 43 after 48 hrs by microdilution broth method; assay type: functional
[3] = test system: Pichia kudriavzevii; assay: Antimicrobial activity against Candida krusei isolate 48 after 48 hrs by microdilution broth method; assay type: functional
[4] = test system: Candida parapsilosis; assay: Antimicrobial activity against Candida parapsilosis ATCC 22019 after 48 hrs by microdilution broth method; assay type: functional; details: Lodderomyces parapsilosis, ATCC 22019, 48 h
How it was run: (§1)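 Yeasts were grown overnight on Sabouraud dextrose agar at 35°C, suspended in water, and adjusted at 530 nm to McFarland 0.5 (approximately 1-5 x 10^6 CFU/ml). They were then diluted 1:100 and 1:20 in RPMI 1640 with 0.165 M MOPS and 2% glucose. Compound in DMSO was tested at ten concentrations, 0.25–256 mg/L, with incubation at 35°C. At 48 h, MIC was read spectrophotometrically as 50% turbidity reduction versus growth control.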

[5] = test system: Nakaseomyces glabratus; assay: Antimicrobial activity against Candida glabrata isolate 49 after 48 hrs by microdilution broth method; assay type: functional; how it was run: as §1
[6] = test system: Proteus mirabilis; assay: Antimicrobial activity against Proteus mirabilis isolate after 24 hrs by microdilution broth method
[7] = test system: Nakaseomyces glabratus; assay: Antimicrobial activity against Candida glabrata isolate 46 after 48 hrs by microdilution broth method; assay type: functional; how it was run: as §1
[8] = test system: Cryptococcus deneoformans; assay: Antimicrobial activity against Cryptococcus neoformans var. neoformans isolate 14 after 48 hrs by microdilution broth method; assay type: functional; details: isolate 14, 48 h; how it was run: as §1
[9] = test system: Pseudomonas aeruginosa; assay: Antimicrobial activity against Pseudomonas aeruginosa isolate 1 after 24 hrs by microdilution broth method; details: isolate 1, 24 h
[10] = test system: Cryptococcus deneoformans; assay: Antimicrobial activity against Cryptococcus neoformans var. neoformans isolate 30 after 48 hrs by microdilution broth method; assay type: functional; details: isolate 30, 48 h; how it was run: as §1
[11] = test system: Candida albicans; assay: Antimicrobial activity against Candida albicans isolate 48 after 48 hrs by microdilution broth method; assay type: functional; details: isolate 48, 48 h; how it was run: as §1
[12] = test system: Candida tropicalis; assay: Antimicrobial activity against Candida tropicalis isolate 22 after 48 hrs by microdilution broth method; assay type: functional; details: isolate 22, 48 h; how it was run: as §1
[13] = test system: Nakaseomyces glabratus; assay: Antimicrobial activity against Candida glabrata isolate 32 after 48 hrs by microdilution broth method; assay type: functional; details: isolate 32, 48 h; how it was run: as §1
[14] = test system: Candida parapsilosis; assay: Antimicrobial activity against Candida parapsilosis isolate 19 after 48 hrs by microdilution broth method; assay type: functional; details: Lodderomyces parapsilosis, isolate 19, 48 h; how it was run: as §1
[15] = test system: Candida tropicalis; assay: Antimicrobial activity against Candida tropicalis isolate 33 after 48 hrs by microdilution broth method; assay type: functional; details: isolate 33, 48 h; how it was run: as §1
[16] = test system: Pichia kudriavzevii; assay: Antimicrobial activity against Candida krusei isolate 31 after 48 hrs by microdilution broth method; assay type: functional; details: isolate 31, 48 h; how it was run: as §1
[17] = test system: Escherichia coli; assay: Antimicrobial activity against Escherichia coli isolate after 24 hrs by microdilution broth method
[18] = test system: Cryptococcus deneoformans; assay: Antimicrobial activity against Cryptococcus neoformans var. neoformans isolate 25 after 48 hrs by microdilution broth method; assay type: functional; details: isolate 25, 48 h; how it was run: as §1
[19] = test system: Candida parapsilosis; assay: Antimicrobial activity against Candida parapsilosis isolate 26 after 48 hrs by microdilution broth method; assay type: functional; details: Lodderomyces parapsilosis, isolate 26, 48 h; how it was run: as §1
[20] = test system: Pseudomonas aeruginosa; assay: Antimicrobial activity against Pseudomonas aeruginosa isolate 2 after 24 hrs by microdilution broth method; details: isolate 2, 24 h
[21] = test system: Staphylococcus aureus; assay: Antimicrobial activity against methicillin-susceptible Staphylococcus aureus isolate after 24 hrs by microdilution broth method
[22] = test system: Nakaseomyces glabratus; assay: Antimicrobial activity against Candida glabrata isolate 30 after 48 hrs by microdilution broth method; assay type: functional; how it was run: as §1
[23] = test system: Candida albicans; assay: Antimicrobial activity against Candida albicans isolate 47 after 48 hrs by microdilution broth method; assay type: functional; details: isolate 47, 48 h; how it was run: as §1
[24] = test system: Cryptococcus deneoformans; assay: Antimicrobial activity against Cryptococcus neoformans var. neoformans isolate 27 after 48 hrs by microdilution broth method; assay type: functional; details: isolate 27, 48 h; how it was run: as §1
[25] = test system: Candida tropicalis; assay: Antimicrobial activity against Candida tropicalis isolate 11 after 48 hrs by microdilution broth method; assay type: functional; details: isolate 11, 48 h; how it was run: as §1
[26] = test system: Candida albicans; assay: Antimicrobial activity against Candida albicans isolate 31 after 48 hrs by microdilution broth method; assay type: functional; details: isolate 31, 48 h; how it was run: as §1
[27] = test system: Candida albicans; assay: Antimicrobial activity against Candida albicans isolate 41 after 48 hrs by microdilution broth method; assay type: functional; details: isolate 41, 48 h; how it was run: as §1
[28] = test system: Candida parapsilosis; assay: Antimicrobial activity against Candida parapsilosis isolate 44 after 48 hrs by microdilution broth method; assay type: functional; details: Lodderomyces parapsilosis, isolate 44, 48 h; how it was run: as §1
[29] = test system: Staphylococcus aureus; assay: Antimicrobial activity against methicillin-resistant Staphylococcus aureus isolate after 24 hrs by microdilution broth method
[30] = test system: Candida parapsilosis; assay: Antimicrobial activity against Candida parapsilosis isolate 39 after 48 hrs by microdilution broth method; assay type: functional; details: Lodderomyces parapsilosis, isolate 39, 48 h
How it was run: (§2)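 Yeasts grown overnight on Sabouraud dextrose agar at 35°C, suspended in sterile water, and adjusted to McFarland 0.5 at 530 nm (about 1-5 x 10^6 CFU/ml), then diluted 1:100 and 1:20 in RPMI 1640 with 0.165 M MOPS and 2% glucose. Compound in DMSO tested at ten concentrations, 0.25-256 mg/L, at 35°C. MIC read spectrophotometrically at 48 h as 50% turbidity reduction versus growth control.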

[31] = test system: Candida tropicalis; assay: Antimicrobial activity against Candida tropicalis isolate 15 after 48 hrs by microdilution broth method; assay type: functional; details: isolate 15, 48 h; how it was run: as §1
[32] = test system: Candida albicans; assay: Antimicrobial activity against Candida albicans ATCC 90028 after 48 hrs by microdilution broth method; assay type: functional; details: ATCC 90028, 48 h; how it was run: as §2

SMILES	MIC [1] [µg/mL]	MIC [2] [µg/mL]	MIC [3] [µg/mL]	MIC [4] [µg/mL]	MIC [5] [µg/mL]	MIC [7] [µg/mL]	MIC [8] [µg/mL]	MIC [10] [µg/mL]	MIC [11] [µg/mL]	MIC [12] [µg/mL]	MIC [13] [µg/mL]	MIC [14] [µg/mL]	MIC [15] [µg/mL]	MIC [16] [µg/mL]	MIC [18] [µg/mL]	MIC [19] [µg/mL]	MIC [22] [µg/mL]	MIC [23] [µg/mL]	MIC [24] [µg/mL]	MIC [25] [µg/mL]	also measured
Cc1nn(C)c(C)c1/[N+]([O-])=N/C#N	16 (≈ 89.3 µM)	32 (≈ 179 µM)	32 (≈ 179 µM)	32 (≈ 179 µM)	64 (≈ 357 µM)	64 (≈ 357 µM)	32 (≈ 179 µM)	32 (≈ 179 µM)	32 (≈ 179 µM)	64 (≈ 357 µM)	16 (≈ 89.3 µM)	64 (≈ 357 µM)	64 (≈ 357 µM)	32 (≈ 179 µM)	32 (≈ 179 µM)	64 (≈ 357 µM)	64 (≈ 357 µM)	32 (≈ 179 µM)	32 (≈ 179 µM)	128 (≈ 714 µM)	MIC [6]: > 128 µg/mL; MIC [9]: > 128 µg/mL; MIC [17]: > 128 µg/mL; MIC [20]: > 128 µg/mL; MIC [21]: > 128 µg/mL; MIC [26]: 32 µg/mL (≈ 179 µM); MIC [27]: 32 µg/mL (≈ 179 µM); MIC [28]: 64 µg/mL (≈ 357 µM)
Cc1c(/[N+]([O-])=N/C#N)c(-c2ccccn2)nn1C	16 (≈ 66 µM)	16 (≈ 66 µM)	8 (≈ 33 µM)	128 (≈ 528 µM)	128 (≈ 528 µM)	64 (≈ 264 µM)	16 (≈ 66 µM)	8 (≈ 33 µM)	128 (≈ 528 µM)	128 (≈ 528 µM)	4 (≈ 16.5 µM)	128 (≈ 528 µM)	128 (≈ 528 µM)	16 (≈ 66 µM)	8 (≈ 33 µM)	128 (≈ 528 µM)	64 (≈ 264 µM)	128 (≈ 528 µM)	16 (≈ 66 µM)	128 (≈ 528 µM)	MIC [6]: > 128 µg/mL; MIC [9]: > 128 µg/mL; MIC [29]: 32 µg/mL (≈ 132 µM); MIC [17]: > 128 µg/mL; MIC [20]: > 128 µg/mL; MIC [21]: 64 µg/mL (≈ 264 µM); MIC [26]: 64 µg/mL (≈ 264 µM); MIC [27]: 16 µg/mL (≈ 66 µM); MIC [28]: 128 µg/mL (≈ 528 µM)
Cc1cc(-c2nn(C)c(C)c2/[N+]([O-])=N/C#N)nn1C	> 128	> 128	> 128	> 128	> 128	> 128	16 (≈ 61.7 µM)	16 (≈ 61.7 µM)	> 128	> 128	> 128	> 128	> 128	> 128	16 (≈ 61.7 µM)	> 128	> 128	> 128	16 (≈ 61.7 µM)	> 128	MIC [6]: > 128 µg/mL; MIC [9]: > 128 µg/mL; MIC [29]: 32 µg/mL (≈ 123 µM); MIC [17]: > 128 µg/mL; MIC [20]: > 128 µg/mL; MIC [21]: 32 µg/mL (≈ 123 µM); MIC [26]: 64 µg/mL (≈ 247 µM); MIC [27]: > 128 µg/mL; MIC [28]: > 128 µg/mL
Cc1cc(-c2nn(C)c(C)c2/[N+]([O-])=N/C#N)on1	32 (≈ 130 µM)	32 (≈ 130 µM)	64 (≈ 260 µM)	128 (≈ 520 µM)	128 (≈ 520 µM)	128 (≈ 520 µM)	2 (≈ 8.12 µM)	2 (≈ 8.12 µM)	128 (≈ 520 µM)	> 128	32 (≈ 130 µM)	128 (≈ 520 µM)	128 (≈ 520 µM)	64 (≈ 260 µM)	2 (≈ 8.12 µM)	128 (≈ 520 µM)	128 (≈ 520 µM)	128 (≈ 520 µM)	2 (≈ 8.12 µM)	128 (≈ 520 µM)	MIC [6]: > 128 µg/mL; MIC [9]: > 128 µg/mL; MIC [29]: 2 µg/mL (≈ 8.12 µM); MIC [17]: > 128 µg/mL; MIC [20]: > 128 µg/mL; MIC [21]: 4 µg/mL (≈ 16.2 µM); MIC [26]: 128 µg/mL (≈ 520 µM); MIC [27]: 64 µg/mL (≈ 260 µM); MIC [28]: 128 µg/mL (≈ 520 µM)
Cc1cc(-c2c(/[N+]([O-])=N/C#N)c(C)nn2C)no1	16 (≈ 65 µM)	32 (≈ 130 µM)	32 (≈ 130 µM)	> 128	64 (≈ 260 µM)	128 (≈ 520 µM)	8 (≈ 32.5 µM)	8 (≈ 32.5 µM)	128 (≈ 520 µM)	> 128	16 (≈ 65 µM)	> 128	> 128	32 (≈ 130 µM)	8 (≈ 32.5 µM)	128 (≈ 520 µM)	128 (≈ 520 µM)	128 (≈ 520 µM)	8 (≈ 32.5 µM)	128 (≈ 520 µM)	MIC [6]: > 128 µg/mL; MIC [9]: > 128 µg/mL; MIC [17]: > 128 µg/mL; MIC [20]: > 128 µg/mL; MIC [21]: > 128 µg/mL; MIC [26]: 32 µg/mL (≈ 130 µM); MIC [27]: 32 µg/mL (≈ 130 µM); MIC [28]: 128 µg/mL (≈ 520 µM)
C[C@@H](c1ncncc1F)[C@](O)(Cn1cncn1)c1ccc(F)cc1F [VORICONAZOLE]	0.25 (≈ 0.716 µM)	0.5 (≈ 1.43 µM)	0.25 (≈ 0.716 µM)	0.06 (≈ 0.172 µM)	0.12 (≈ 0.344 µM)	0.25 (≈ 0.716 µM)	< 0.008	0.016 (≈ 0.0458 µM)	< 0.008	0.06 (≈ 0.172 µM)	4 (≈ 11.5 µM)	0.008 (≈ 0.0229 µM)	< 0.008	0.12 (≈ 0.344 µM)	0.016 (≈ 0.0458 µM)	< 0.008	0.25 (≈ 0.716 µM)	0.008 (≈ 0.0229 µM)	0.016 (≈ 0.0458 µM)	0.12 (≈ 0.344 µM)	MIC [30]: 0.016 µg/mL (≈ 0.0458 µM); MIC [31]: 0.06 µg/mL (≈ 0.172 µM); MIC [32]: 0.008 µg/mL (≈ 0.0229 µM); MIC [26]: < 0.008 µg/mL; MIC [27]: < 0.008 µg/mL; MIC [28]: 0.016 µg/mL (≈ 0.0458 µM)
